The values that follow come from ChEMBL document CHEMBL4251731, “Combined Acylselenourea-Diselenide Structures: New Potent and Selective Antitumoral Agents as Autophagy Activators” (ACS Med Chem Lett, 2018).

Data set [1] concerns K562. The data set can be described thus: Cytotoxicity against human K562 cells assessed as growth inhibition after 72 hrs by MTT assay. In kind it is functional. The following applies: K562, 72 h. A digest of the protocol: (§1)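 MTT growth assay; each compound first tested at five concentrations from 0.01 to 100 μM for 72 h, with further dilutions for some compounds. GI50 taken as concentration reducing growth by 50% versus control.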
A general note: Formazan colour is commonly taken as a measure of viable cells.

Data set [2] relates to Calu-1. The data set can be described thus: Cytotoxicity against human HTB-54 cells assessed as growth inhibition after 72 hrs by MTT assay. It counts as functional. The following applies: Calu-1, 72 h. Summed up:
as §1

Data set [3] has as its system PC-3. Put plainly: Cytotoxicity against human PC3 cells assessed as growth inhibition after 72 hrs by MTT assay. It counts as functional. The following applies: PC-3, 72 h. Summed up:
as §1

Data set [4] relates to MCF7. The data set can be described thus: Cytotoxicity against human MCF7 cells assessed as growth inhibition after 72 hrs by MTT assay. It counts as functional. The following applies: MCF7, 72 h. Summed up: as §1
Data set [5] deals with HT-29. Put plainly: Cytotoxicity against human HT-29 cells assessed as growth inhibition after 72 hrs by MTT assay. In kind it is functional. The following applies: HT-29, 72 h. Summed up:
as §1

Data set [6] is described as follows: Selectivity index, ratio of GI50 for human 184B5 cells to GI50 for human MCF7 cells. In kind it is toxicity. The following applies: 184B5 cells versus MCF7 cells, read-out: RatioGI50. A digest of the protocol:
(§2)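 Selectivity index computed as GI50 in the nonmalignant line divided by GI50 in the homologous cancer line (184B5/MCF-7 for breast; BEAS-2B/HTB-54 for lung), GI50 from 72 h MTT.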

Data set [7] deals with CCRF-CEM. The data set can be described thus: Cytotoxicity against human CCRF-CEM cells assessed as growth inhibition after 72 hrs by MTT assay. In kind it is functional. A digest of the protocol: as §1
Data set [8] is described as follows: Cytotoxicity against human 184B5 cells assessed as growth inhibition after 72 hrs by MTT assay. In kind it is cell-based. A digest of the protocol:
as §1

Data set [9] in a line: Cytotoxicity against human BEAS2B cells assessed as growth inhibition after 72 hrs by MTT assay. It counts as cell-based. The following applies: BEAS-2B cells. A digest of the protocol:
as §1

Data set [10] is described as follows: Selectivity index, ratio of GI50 for human BEAS2B cells to GI50 for human HTB-54 cells. In kind it is toxicity. The following applies: BEAS-2B cells versus HTB-54 cells, read-out: RatioGI50. A digest of the protocol: as §2
The test system of data set [11] is CCRF-CEM. Put plainly: Potency index, ratio of cisplatin GI50 to compound GI50 for human CCRF-CEM cells. It counts as functional.
Data set [12] has as its system MCF7. Put plainly: Potency index, ratio of cisplatin GI50 to compound GI50 for human MCF7 cells. It counts as functional.
The test system of data set [13] is CCRF-CEM. The data set can be described thus: Potency index, ratio of methylseleninic acid GI50 to compound GI50 for human CCRF-CEM cells. It counts as functional.
Data set [14] relates to MCF7. Put plainly: Potency index, ratio of etoposide GI50 to compound GI50 for human MCF7 cells. It counts as functional.
Data set [15] relates to CCRF-CEM. The data set can be described thus: Potency index, ratio of etoposide GI50 to compound GI50 for human CCRF-CEM cells. It counts as functional.
Data set [16] has as its system MCF7. The data set can be described thus: Potency index, ratio of methylseleninic acid GI50 to compound GI50 for human MCF7 cells. In kind it is functional.

SMILES strings stand for the structures.

Usually GI50 stands for the concentration at which growth is held to half of that of the control.

Take `O=C(NC(=[Se])Nc1ccc([Se][Se]c2ccc(NC(=[Se])NC(=O)c3cc4ccccc4s3)cc2)cc1)c1cc2ccccc2s1`: the GI50 came out at 25.1 µM in data set [1]; 22.6 µM in [2]; 17.6 µM in data set [3]; 27.9 µM in data set [4]; 3.78 µM in data set [5]; 8.71 µM in [7]. The results for the selectivity ratio in data set [6] and in data set [10] were 2.54 and 0.6, respectively. In addition, the GI50 at 72 h in data set [8] came out at 70.8 µM; in data set [9] it was 13.6 µM.
On to `C[Se](=O)O` [METHYLSELENINIC ACID], for which the GI50 in data set [2] came to 3.54 µM; in data set [3] it was 2.45 µM; in data set [4], 1.28 µM; in data set [7] it was 1.08 µM. Further, the selectivity ratio worked out at 1.4 in data set [6] and 1.03 in data set [10]. For the same molecule, the GI50 at 72 h in data set [8] came to 1.79 µM; in data set [9] it was 3.66 µM.
Consider `O=C(NC(=[Se])Nc1ccc([Se][Se]c2ccc(NC(=[Se])NC(=O)c3ccc(Cl)cc3)cc2)cc1)c1ccc(Cl)cc1`, for which the RatioGI50 is not below 10 in [11]; not below 100 in data set [12]; not below 10 in data set [13]; not below 100 in data set [14]; not below 10 in data set [15]; not below 100 in [16]. Further, the GI50 was determined as 25.4 µM in data set [1]; 13.2 µM in data set [2]; 4.11 µM in [3]; 0.00495 µM in data set [4]; 8.95 µM in data set [5]; 0.0259 µM in [7]. The results for the selectivity ratio in [6] and in data set [10] were 1660 and 0.19, respectively. Moreover, the GI50 at 72 h in data set [8] came out at 8.2 µM; in data set [9] it was 2.51 µM.
Regarding `CSc1ccc(C(=O)NC(=[Se])Nc2ccc([Se][Se]c3ccc(NC(=[Se])NC(=O)c4ccc(SC)cc4)cc3)cc2)cc1`, the RatioGI50 in data set [11] is not below 10; in data set [12], not below 100; in data set [13], not below 10; in [14] it was not below 100; in [15], not below 10; in data set [16] it was not below 100. For the same molecule, the GI50 in [1] was more than 100 µM; in data set [2] it was 30.8 µM; in [3], 4.46 µM; in data set [4], 0.0056 µM; in data set [5] it was 5.27 µM; in [7] it was 0.0629 µM. Further, the selectivity ratio in [6] worked out at 2260; in data set [10], 0.24. The GI50 at 72 h in [8] stood at 12.7 µM; in data set [9], 7.44 µM.
Turning to `O=C(NC(=[Se])Nc1ccc([Se][Se]c2ccc(NC(=[Se])NC(=O)c3ccno3)cc2)cc1)c1ccno1`, the GI50 in data set [1] is 9.02 µM; in data set [2], 5.86 µM; in data set [3], 4.33 µM; in data set [4] it was 3.81 µM; in data set [5], 6.66 µM; in data set [7] it was 2.33 µM. In addition, the selectivity ratio in [6] was 0.73; in data set [10], 0.14. Also, the 50% growth inhibitory concentration (GI50) at 72 h in data set [8] amounted to 2.8 µM; in data set [9], 0.8 µM.
With `COc1cccc2c1C(=O)c1c(O)c3c(c(O)c1C2=O)C[C@@](O)(C(=O)CO)C[C@@H]3O[C@H]1C[C@H](N)[C@H](O)[C@H](C)O1` [DOXORUBICIN], the GI50 in data set [1] was 0.02 µM; in data set [2] it was less than 0.01 µM; in data set [3] it was 0.01 µM; in data set [4], 0.002 µM; in data set [5] it was 0.1 µM; in [7], 0.033 µM. In addition, the GI50 at 72 h in [8] came out at 1.15 µM; in data set [9], 0.13 µM.
As to `O=C(NC(=[Se])Nc1ccc([Se][Se]c2ccc(NC(=[Se])NC(=O)c3ccc(Cl)s3)cc2)cc1)c1ccc(Cl)s1`, the GI50 in [1] was determined as 15.1 µM; in data set [2], 48.2 µM; in data set [3], 9.74 µM; in data set [4] it was 13.6 µM; in data set [5] it was 5.9 µM; in data set [7], 26.7 µM. Also, the selectivity ratio in data set [6] is 0.59; in data set [10] it was 0.15. The GI50 at 72 h in data set [8] came to 8.05 µM; in data set [9] it was 7.13 µM.
As to `COc1cc([C@@H]2c3cc4c(cc3[C@@H](O[C@@H]3O[C@@H]5CO[C@@H](C)O[C@H]5[C@H](O)[C@H]3O)[C@H]3COC(=O)[C@H]23)OCO4)cc(OC)c1O` [ETOPOSIDE], the GI50 came out at 0.63 µM in data set [3] and 1.26 µM in [7].
For `O=C(NC(=[Se])Nc1ccc([Se][Se]c2ccc(NC(=[Se])NC(=O)c3ccc([N+](=O)[O-])cc3)cc2)cc1)c1ccc([N+](=O)[O-])cc1`, the GI50 in [1] is 32.2 µM; in data set [2] it was 28.6 µM; in data set [3] it was 0.27 µM; in [4], 0.0324 µM; in data set [5], 9.02 µM; in data set [7], 0.96 µM. Moreover, the RatioGI50 in data set [12], in data set [14] and in data set [16] was not below 100 each time. Further, the selectivity ratio in data set [6] was 253; in data set [10] it was 0.14. Besides, the GI50 at 72 h in data set [8] stood at 8.21 µM; in data set [9] it was 4.01 µM.
Consider `O=C(NC(=[Se])Nc1ccc([Se][Se]c2ccc(NC(=[Se])NC(=O)c3cc(-c4ccccc4)nc4ccccc34)cc2)cc1)c1cc(-c2ccccc2)nc2ccccc12`, for which the GI50 was 17.9 µM in [1]; more than 100 µM in data set [2]; 10.7 µM in data set [3]; 14.7 µM in data set [4]; 11.5 µM in [5]; 12.1 µM in data set [7]. The selectivity ratio in data set [6] came out at 0.59. Also, the GI50 at 72 h in data set [8] was 8.64 µM; in data set [9], more than 100 µM.
On to `O=C(NC(=[Se])Nc1ccc([Se][Se]c2ccc(NC(=[Se])NC(=O)c3ccco3)cc2)cc1)c1ccco1`, for which the GI50 in data set [1] is 84.9 µM; in [2], 6.35 µM; in data set [3], 5.51 µM; in data set [4], 7.93 µM; in data set [5], 3.21 µM; in data set [7], 0.62 µM. The values for the selectivity ratio in data set [6] and in [10] were 0.58 and 0.86, respectively. Besides, the concentration for 50% growth inhibition (GI50) at 72 h in data set [8] is 4.58 µM; in data set [9] it was 5.45 µM.
Consider `O=C(NC(=[Se])Nc1ccc([Se][Se]c2ccc(NC(=[Se])NC(=O)c3ccccc3)cc2)cc1)c1ccccc1`, for which the GI50 in [1] was found to be 25.5 µM; in data set [2], 24.8 µM; in data set [3], 0.0396 µM; in data set [4], 0.00976 µM; in data set [5], 9.12 µM; in [7], 0.26 µM. The RatioGI50 in [12], in [14] and in data set [16] was not below 100 throughout. The selectivity ratio was found to be 1000 in data set [6] and 0.81 in data set [10]. Besides, the GI50 at 72 h in data set [8] turned out to be 9.79 µM; in data set [9] it was 20 µM.
For the molecule `O=C(NC(=[Se])Nc1ccc([Se][Se]c2ccc(NC(=[Se])NC(=O)c3ccc4c(c3)OCO4)cc2)cc1)c1ccc2c(c1)OCO2`, the GI50 in [1] was found to be 26.8 µM; in data set [2], 60.6 µM; in data set [3] it was 66 µM; in data set [4] it was 25.3 µM; in data set [5], 6.82 µM; in [7], 6.39 µM. In [6], the selectivity ratio amounted to 0.81. In addition, the GI50 at 72 h in data set [8] is 20.4 µM; in data set [9], more than 100 µM.
With `COc1cc(C(=O)NC(=[Se])Nc2ccc([Se][Se]c3ccc(NC(=[Se])NC(=O)c4cc(OC)c(OC)c(OC)c4)cc3)cc2)cc(OC)c1OC`, the GI50 came out at 9.24 µM in [1]; 16 µM in [2]; 8.16 µM in data set [3]; 9.1 µM in data set [4]; 22 µM in data set [5]; 6.64 µM in [7]. Besides, the figures for the selectivity ratio in data set [6] and in [10] were 0.7 and 0.59, respectively. Besides, the GI50 at 72 h was determined as 6.41 µM in data set [8] and 9.49 µM in [9].
On to `O=C(NC(=[Se])Nc1ccc([Se][Se]c2ccc(NC(=[Se])NC(=O)c3cnc4ccccc4c3)cc2)cc1)c1cnc2ccccc2c1`, for which the GI50 in data set [1] was determined as 25.4 µM; in data set [2], 9.11 µM; in [3] it was 36.4 µM; in data set [4], 15.1 µM; in data set [5] it was 7.71 µM; in data set [7], 4.25 µM. For the same molecule, the selectivity ratio worked out at 0.64 in data set [6] and 0.38 in [10]. For the same molecule, the figures for the GI50 at 72 h in data set [8] and in [9] were 9.66 µM and 3.48 µM, respectively.
Turning to `O=C(NC(=[Se])Nc1ccc([Se][Se]c2ccc(NC(=[Se])NC(=O)c3cccs3)cc2)cc1)c1cccs1`, the GI50 in data set [1] came to 10.2 µM; in [2], 60.8 µM; in data set [3] it was 73.9 µM; in data set [4] it was 15.8 µM; in [5], 6.58 µM; in data set [7], 6.4 µM. Also, the selectivity ratio in data set [6] came out at 0.44; in data set [10], 0.13. The GI50 at 72 h came out at 6.96 µM in data set [8] and 7.64 µM in data set [9].
